# Reference: PubChem BioAssay
# Activity calls are given as the source filed them.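 How the source made its calls, unless noted: active means compounds giving at least 50% inhibition in the cell-based MKP-3 phosphatase rescue imaging test; inactive means the rest.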
# Legend:
# [1] = inhibitors of TNFa-induced NFkB p65 translocation, primary screen, imaging, HUVEC, MLSMR starter and 10KST1 sets (AID 438;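 active means inhibition above 20% together with a positive visual image hit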;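 further: compound added about 3h40 before a 20 min TNFalpha stimulation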;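 on inhibition: signal is the nuclear over cytoplasmic p65 intensity ratio per well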); conditions: HUVEC TNFa-induced p65 nuclear translocation; cell count: measured here: nuclei count (cytotoxicity indicator), at 2.08 µM; inhibition: at 2 µM, stronger effect = higher value, 0% TNFa-plus-vehicle, 100% no-TNFa wells
# [2] = endothelial E-selectin expression blockers – imaging, HUVEC, immunofluorescence, MLSMR starter and 10KST1 sets, primary screen (AID 487;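 active means visually confirmed hit in the image check and inhibition above 20%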;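 on inhibition: signal is fraction of cell area covered by stained E-selectin grains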;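 on nuclei count: 100% = median nuclei count of all wells on the same plate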); conditions: HUVEC TNFalpha-induced E-selectin immunofluorescence imaging, at 2 µM; inhibition: stronger effect = higher value; nuclei count: measured here: cell number, toxicity
# [3] = Primary imaging screen for DUSP6 inhibitors that restore phospho-Erk in transfected HeLa cells, chemical complementation (AID 609); conditions: HeLa MKP-3 transfected, phospho-Erk imaging KS statistic, at 10 µM, cells stimulated with TPA for 15 min;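 on inhibition: phospho-Erk level distribution per well compared with pooled transfected vehicle control wells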
# [4] = target: Dual specificity protein phosphatase 6 (Homo sapiens) (UniProt Q16828); experiment: as above; conditions: HeLa MKP-3 transfected, phospho-Erk imaging KS statistic; at 10 µM; stronger effect = higher value; cells stimulated with TPA for 15 min
# Chain of Dual specificity protein phosphatase 6 (Homo sapiens) (Q16828 whole entry, looked up): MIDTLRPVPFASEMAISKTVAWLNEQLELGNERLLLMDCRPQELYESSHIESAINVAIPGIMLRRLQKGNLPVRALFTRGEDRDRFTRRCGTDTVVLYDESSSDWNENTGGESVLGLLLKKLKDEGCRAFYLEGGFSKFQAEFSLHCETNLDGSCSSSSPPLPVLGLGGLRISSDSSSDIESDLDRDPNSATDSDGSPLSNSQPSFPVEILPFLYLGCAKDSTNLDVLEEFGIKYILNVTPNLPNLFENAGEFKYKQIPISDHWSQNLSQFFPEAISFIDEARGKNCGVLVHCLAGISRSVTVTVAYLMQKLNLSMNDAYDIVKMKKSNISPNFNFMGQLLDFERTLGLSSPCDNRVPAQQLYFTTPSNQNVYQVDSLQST
# [5] = target: Voltage-gated potassium channel subunit beta-2 (Rattus norvegicus) (UniProt P62483); experiment: inhibitors of rat Kvbeta2 reductase activity – biochemical, NADPH fluorescence, primary screen (AID 622;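 active means fluorescence slope higher than the sample average by over 3 SD, cut at about -0.22 in these data, passing the limit was not always enough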;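 further: slope of raw intensity against log time taken from 70 to 1610 s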); conditions: recombinant KvBeta, 4-cyanobenzaldehyde reduction, at 10 µM, stronger effect = higher value
# Chain of Voltage-gated potassium channel subunit beta-2 (Rattus norvegicus) (P62483 whole entry, looked up): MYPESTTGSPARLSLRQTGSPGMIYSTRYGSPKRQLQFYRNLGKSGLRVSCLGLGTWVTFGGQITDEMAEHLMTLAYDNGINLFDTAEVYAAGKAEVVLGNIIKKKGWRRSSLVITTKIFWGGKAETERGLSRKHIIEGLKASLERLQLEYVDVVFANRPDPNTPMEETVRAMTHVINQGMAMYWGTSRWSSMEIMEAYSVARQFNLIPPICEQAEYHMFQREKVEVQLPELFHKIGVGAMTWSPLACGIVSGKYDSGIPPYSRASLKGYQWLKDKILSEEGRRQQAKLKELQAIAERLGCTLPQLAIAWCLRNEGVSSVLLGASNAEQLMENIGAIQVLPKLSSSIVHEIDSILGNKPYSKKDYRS
# [6] = target: Voltage-gated potassium channel subunit beta-2 (Rattus norvegicus) (UniProt P62483); experiment: enhancers of rat Kvbeta2 NADPH turnover – biochemical, NADPH fluorescence, primary screen (AID 623;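 active means NADPH fluorescence slope more negative than the mean of all samples by about 3 SD, 99.7% confidence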;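 further: fluorescence intensity change per second fitted from 20 to 320 s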); conditions: Recombinant KvBeta, NADPH fluorescence decrease slope, 10 min; at 10 µM; stronger effect = lower value
# [7] = target: Alpha-2C adrenergic receptor (Homo sapiens) (UniProt P18825); experiment: compounds altering alpha2C-coupled GIRK flux – cell-based, HEK293 alpha2C/GIRK1/2, thallium flux, primary screen (AID 624;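 active means fluorescence slope after compound addition differing from the mean of all screened samples at 99.7% confidence, in either direction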;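 further: slope of fluorescence ratio to pre-addition baseline per second over 15 to 24 s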); conditions: thallium flux BTC fluorescence, at 10 µM, actives lie on both sides
# Chain of Alpha-2C adrenergic receptor (Homo sapiens) (P18825 whole entry, looked up): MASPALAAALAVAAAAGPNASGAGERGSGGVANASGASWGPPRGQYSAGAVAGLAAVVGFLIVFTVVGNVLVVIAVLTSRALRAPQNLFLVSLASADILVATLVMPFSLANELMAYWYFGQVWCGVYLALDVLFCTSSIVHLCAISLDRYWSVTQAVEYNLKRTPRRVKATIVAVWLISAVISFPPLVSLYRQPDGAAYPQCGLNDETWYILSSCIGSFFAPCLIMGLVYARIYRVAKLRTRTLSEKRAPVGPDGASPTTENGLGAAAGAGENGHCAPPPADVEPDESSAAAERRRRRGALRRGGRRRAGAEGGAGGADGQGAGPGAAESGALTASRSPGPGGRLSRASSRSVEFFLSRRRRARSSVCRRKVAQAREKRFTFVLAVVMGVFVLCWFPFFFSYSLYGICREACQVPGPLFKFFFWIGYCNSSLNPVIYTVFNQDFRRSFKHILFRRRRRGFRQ
# [8] = inhibitors of larval lipid processing in zebrafish, primary screen, whole organism, PED6 fluorescence, gall bladder and intestine (AID 686;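 active means a full or partial loss of lipid-probe fluorescence in the fish gall bladder, intestine or both, judged by eye; inactive means no fluorescence loss, or compound toxic to the fish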;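 further: larvae 5 to 7 days old with five fish per well; signal comes from phospholipase A2 cleavage of quenched PED6 carried via bile; overnight exposure to compound and PED6 before scoring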); conditions: Zebrafish larvae PED6 lipid processing, fluorescence scoring; screened at 20 µM (by protocol)
# Method in brief: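 Doses: 20 µM single dose. Test system: live zebrafish larvae aged 5-7 days, whole organism. Quantity: five larvae per well. Measured by: By-eye fluorescence microscopy. Reagent: ingested quenched lipid PED6 at 100 nM. Read-out: visual per-well fluorescence inhibition score. Times: overnight exposure of larvae to compound plus PED6.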
# [9] = loss of swimming-algae plug formation – whole organism, Chlamydomonas reinhardtii, WT vs cilia-less mutant, absorbance, 96-well, primary screen (AID 463189;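 active means inhibition at or above 50% relative to wild type and mutant plate controls; inactive means inhibition below 50%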;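 further: 0% = wild type cc124 cells in DMSO and 100% = ciliumless bld1 mutant cells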); conditions: Chlamydomonas reinhardtii gravitaxis, OD600 absorbance, 2 days; at 10 µM; stronger effect = higher value
# [10] = measured here: cell density z-score
# [11] = measured here: nuclear c-Myc green intensity z-score
# [12] = measured here: nuclear pErk red intensity z-score, stronger effect = higher value
Structure (SMILES),cell count [1],inhibition [1],inhibition [2],nuclei count [2],"z-score [3, 10]","z-score [3, 11]","z-score [3, 12]",inhibition [4],fluorescence slope [5],NADPH fluorescence slope [6],slope [7],outcome [8],inhibition [9]
COc1ccccc1C(=O)N1CCN(Cc2ccc3c(c2)OCO3)CC1,590,-14.5% (inactive),34.9% (inactive),183%,-2.41,2.03,1,-15% (inactive),-0.361 (inactive),-4e-05 (inactive),0.0055 (inactive),inactive,12.2% (inactive)
O=c1c(F)cn(C2CCCO2)c(=O)n1Cc1ccccc1Cl (stereo unspecified),614,1.6% (inactive),11.4% (inactive),203%,0.269,0.415,0.187,0.671% (inactive),-0.534 (inactive),-7.3e-05 (inactive),0.00591 (inactive),inactive,4.11% (inactive)
N#CC1=C(SCC(=O)c2ccccc2)NC2=C(C(=O)CCC2)C1c1ccco1 (stereo unspecified),310,-8% (inactive),-43.4% (inactive),91.7%,-2.24,2.65,-0.86,1.42% (inactive),-0.435 (inactive),-3.2e-05 (inactive),0.00719 (inactive),inactive,-15.7% (inactive)
Cc1ccc(CC2CC(=O)N(c3ccc4c(c3)OCCO4)C2=O)cc1 (stereo unspecified),482,-11% (inactive),-17.8% (inactive),129%,1.49,-1.24,0.443,15.1% (inactive),-0.513 (inactive),-0.000111 (inactive),0.00446 (inactive),inactive,25.7% (inactive)
CC1(C)Cc2c(sc3c2C(=O)N(c2ccccc2)C2=NCCCN23)CO1,624,-12.4% (inactive),-154% (inactive),120%,1.04,-0.486,-1.32,18.9% (inactive),-0.593 (inactive),-2e-05 (inactive),0.00454 (inactive),inactive,41.4% (inactive)
N#CC1=C(SCC(=O)c2ccc(Br)cc2)NC2=C(C(=O)CCC2)C1c1ccco1 (stereo unspecified),383,-10.4% (inactive),-96.6% (inactive),179%,0.687,-1.61,1.14,-8.59% (inactive),-0.399 (inactive),-0.000128 (inactive),0.00589 (inactive),inactive,3.41% (inactive)
CCOc1ccc(C2C(C#N)=C(N)SC(N)=C2C#N)cc1OC,654,-21.3% (inactive),22.8% (inactive),177%,0.539,-1.2,0.0794,-3.95% (inactive),-0.291 (inactive),-3e-05 (inactive),0.00675 (inactive),inactive,5.29% (inactive)
